Results on 4 compounds are retold here after ChEMBL document CHEMBL5346868 (Eur J Med Chem, 2023).

Chain of METTL3/METTL14 (Q86U44 whole entry): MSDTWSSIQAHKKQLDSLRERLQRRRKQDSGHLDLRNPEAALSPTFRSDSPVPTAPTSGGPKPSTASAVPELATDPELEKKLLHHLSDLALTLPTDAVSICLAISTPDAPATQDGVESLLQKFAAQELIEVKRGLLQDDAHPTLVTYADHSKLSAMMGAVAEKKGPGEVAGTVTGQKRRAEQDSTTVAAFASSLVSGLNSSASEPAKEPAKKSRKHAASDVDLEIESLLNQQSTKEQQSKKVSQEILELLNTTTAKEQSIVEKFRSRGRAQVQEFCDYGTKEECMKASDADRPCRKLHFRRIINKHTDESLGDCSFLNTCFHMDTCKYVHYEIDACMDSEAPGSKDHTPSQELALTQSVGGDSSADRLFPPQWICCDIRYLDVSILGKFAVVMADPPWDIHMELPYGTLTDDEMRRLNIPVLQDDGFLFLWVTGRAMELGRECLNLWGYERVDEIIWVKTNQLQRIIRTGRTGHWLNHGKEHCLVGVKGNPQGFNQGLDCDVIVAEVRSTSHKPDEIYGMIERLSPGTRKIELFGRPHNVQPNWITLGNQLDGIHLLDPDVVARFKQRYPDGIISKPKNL
Chain of METTL3/METTL14 (Q9HCE5 whole entry, further chain): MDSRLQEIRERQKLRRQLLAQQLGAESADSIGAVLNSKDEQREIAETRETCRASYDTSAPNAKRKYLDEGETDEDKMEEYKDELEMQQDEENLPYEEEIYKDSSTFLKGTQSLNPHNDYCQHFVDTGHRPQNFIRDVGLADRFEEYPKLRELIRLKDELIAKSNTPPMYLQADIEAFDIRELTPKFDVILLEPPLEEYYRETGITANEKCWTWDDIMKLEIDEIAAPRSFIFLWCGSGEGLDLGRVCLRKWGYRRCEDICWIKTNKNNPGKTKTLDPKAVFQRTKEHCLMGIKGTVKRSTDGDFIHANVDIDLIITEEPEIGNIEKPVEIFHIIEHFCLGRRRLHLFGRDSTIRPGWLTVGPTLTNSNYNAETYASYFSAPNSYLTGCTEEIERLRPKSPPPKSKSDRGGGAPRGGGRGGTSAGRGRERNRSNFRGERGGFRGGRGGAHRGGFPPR

System in one series: not listed separately
Description: Selectivity index, ratio of CC50 for human RD cells to EC50 for antiviral activity against human Enterovirus 71. Format: toxicity. The following applies: read-out: Ratio CC50/EC50. Put shortly: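 SI is calculated as CC50 on uninfected RD cells divided by EC50 in the 3-day EV71 BrCr CPE-reduction MTS assay.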
As for `Cc1cccc(CNc2ncnc3c2ncn3[C@@H]2O[C@H](CO)[C@@H](O)[C@H]2O)c1`, the selectivity ratio is > 1060.

On to `OC[C@H]1O[C@@H](n2ccc3c(NCc4cccc(C(F)(F)F)c4)ncnc32)[C@H](O)[C@@H]1O`, for which the selectivity ratio is > 1070.

For `OC[C@H]1O[C@@H](n2cnc3c(NCc4cccc(S(F)(F)(F)(F)F)c4)ncnc32)[C@H](O)[C@@H]1O`, the selectivity ratio is > 1280.

For the compound `OC[C@H]1O[C@@H](n2cnc3c(NCc4cccc(C(F)(F)F)c4)ncnc32)[C@H](O)[C@@H]1O`, the selectivity ratio was > 2770.

In a further series the test system is SARS-CoV-2. Briefly: Antiviral activity against SARS-CoV-2 BetaCoV/Belgium/GHB-03021/2020 infected in african green monkey Vero cells assessed as decline in virus induced cytopathogenicity measured after 4 days by argon laser scanning microscopic analysis. Format: functional, organism-based. The following applies: Severe acute respiratory syndrome coronavirus 2, BetaCoV/Belgium/GHB-03021/2020, Vero, 96 h.
With `Cc1cccc(CNc2ncnc3c2ncn3[C@@H]2O[C@H](CO)[C@@H](O)[C@H]2O)c1`, the EC50 (in general, the concentration at which the effect is half-maximal) is > 100 µM.

`OC[C@H]1O[C@@H](n2ccc3c(NCc4cccc(C(F)(F)F)c4)ncnc32)[C@H](O)[C@@H]1O`: the 50% effective concentration (EC50) is > 100 µM.

`OC[C@H]1O[C@@H](n2cnc3c(NCc4cccc(S(F)(F)(F)(F)F)c4)ncnc32)[C@H](O)[C@@H]1O`: the concentration for a half-maximal effect (EC50) is > 100 µM.

For `OC[C@H]1O[C@@H](n2cnc3c(NCc4cccc(C(F)(F)F)c4)ncnc32)[C@H](O)[C@@H]1O`, the EC50 was > 100 µM.

System in a further series: not listed separately
Briefly: Cytotoxicity against african green monkey Vero cells by MTS assay. Format: toxicity, cell-based. The conditions noted are these: chlorocebus sabaeus.
For the compound `Cc1cccc(CNc2ncnc3c2ncn3[C@@H]2O[C@H](CO)[C@@H](O)[C@H]2O)c1`, the CC50 (usually the concentration that lowers cell viability or growth by half) is > 100 µM.

`OC[C@H]1O[C@@H](n2ccc3c(NCc4cccc(C(F)(F)F)c4)ncnc32)[C@H](O)[C@@H]1O`: the cytotoxic concentration (CC50) is > 100 µM.

`OC[C@H]1O[C@@H](n2cnc3c(NCc4cccc(S(F)(F)(F)(F)F)c4)ncnc32)[C@H](O)[C@@H]1O`: the CC50 was > 100 µM.

System in the next series: not listed separately
Briefly: Cytotoxicity against human RD cells by MTS assay. Format: toxicity, cell-based.
Conditions: not given
Summed up:
(§1)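 Treated, uninfected RD or HeLa cells are run alongside the matching enterovirus CPE assays, with viability read by MTS. CC50 is the concentration giving a 50% adverse effect on host cells.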
As to `Cc1cccc(CNc2ncnc3c2ncn3[C@@H]2O[C@H](CO)[C@@H](O)[C@H]2O)c1`, the CC50 is > 100 µM.

As to `OC[C@H]1O[C@@H](n2ccc3c(NCc4cccc(C(F)(F)F)c4)ncnc32)[C@H](O)[C@@H]1O`, the CC50 was > 100 µM.

For the compound `OC[C@H]1O[C@@H](n2cnc3c(NCc4cccc(S(F)(F)(F)(F)F)c4)ncnc32)[C@H](O)[C@@H]1O`, the CC50 was > 100 µM.

For the compound `OC[C@H]1O[C@@H](n2cnc3c(NCc4cccc(C(F)(F)F)c4)ncnc32)[C@H](O)[C@@H]1O`, the 50% cytotoxic concentration (CC50) was > 100 µM.

System in another series: not listed separately
Description: Cytotoxicity against african green monkey Vero E6 cells by MTS assay. Format: toxicity, cell-based, Vero C1008. The conditions noted are these: chlorocebus sabaeus. Put shortly:
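Cytotoxicity is measured on treated, uninfected Vero E6 cells in parallel with the antiviral assays, using a standard MTS assay. CC50 is the concentration causing a 50% adverse effect on host cells.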
As to `Cc1cccc(CNc2ncnc3c2ncn3[C@@H]2O[C@H](CO)[C@@H](O)[C@H]2O)c1`, the CC50 is > 100 µM.

Turning to `OC[C@H]1O[C@@H](n2ccc3c(NCc4cccc(C(F)(F)F)c4)ncnc32)[C@H](O)[C@@H]1O`, the CC50 was > 100 µM.

Consider `OC[C@H]1O[C@@H](n2cnc3c(NCc4cccc(S(F)(F)(F)(F)F)c4)ncnc32)[C@H](O)[C@@H]1O`, for which the CC50 is > 100 µM.

As for `OC[C@H]1O[C@@H](n2cnc3c(NCc4cccc(C(F)(F)F)c4)ncnc32)[C@H](O)[C@@H]1O`, the CC50 was > 100 µM.

Another series relates to rhinovirus A2. Briefly: Antiviral activity against Human rhinovirus 2 infected in human HeLa cells assessed as reduction of virus induced cytopathic effect incubated for 3 days by MTS assay. Format: functional, organism-based. The following applies: Rhinovirus A, 72 h. Put shortly:
(§2)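 Same setup as the EV71 assay: confluent monolayers (Vero A for CVB3; HeLa for CVA21, EV68, HRV-A02, HRV-B14) are infected with virus and treated with a compound dilution series. Incubation is 3 days at 37 °C, 5% CO2, and residual viability is read by MTS. EC50 is the 50% effective concentration, mean of at least 2 independent experiments.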
A general note: Protection from cytopathic effect is a common read-out in antiviral testing.
`Cc1cccc(CNc2ncnc3c2ncn3[C@@H]2O[C@H](CO)[C@@H](O)[C@H]2O)c1`: the EC50 is > 100 µM.

Consider `OC[C@H]1O[C@@H](n2ccc3c(NCc4cccc(C(F)(F)F)c4)ncnc32)[C@H](O)[C@@H]1O`, for which the EC50 was > 100 µM.

As to `OC[C@H]1O[C@@H](n2cnc3c(NCc4cccc(S(F)(F)(F)(F)F)c4)ncnc32)[C@H](O)[C@@H]1O`, the EC50 was > 100 µM.

Another series addresses METTL3/METTL14 (Homo sapiens, UniProt Q86U44). Description: Inhibition of human recombinant full length METTL3/human N-terminal FLAG-tagged METTL14 expressed in SF9 cells assessed as methyltransferase residual activity using ssRNA 5'-rUrArC rArCrU rCrGrA rUrCrU rGrGrA rCrUrA rArArG rCrUrG rCrUrC -3' as substrate incubated for 20 mins followed by H-SAM addition measured after 2 hrs by radio isotope reaction system analysis.
Conditions: not given
Put shortly: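 Compound is pre-incubated for 20 min at room temperature, then 1 μM [3H-methyl]SAM is added for 2 h at room temperature. Activity is reported as % remaining, screened at 100 μM, with IC50 from curve fits.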
With `OC[C@H]1O[C@@H](n2ccc3c(NCc4cccc(C(F)(F)F)c4)ncnc32)[C@H](O)[C@@H]1O`, the concentration for half-maximal inhibition (IC50) (in general, the concentration that gives 50% inhibition) was determined as 129 µM.

The next series concerns Coxsackievirus A21. Briefly: Antiviral activity against Coxsackievirus 21 infected in human HeLa cells assessed as reduction of virus induced cytopathic effect incubated for 3 days by MTS assay. Format: functional, organism-based. The following applies: Enterovirus C, 72 h. Summed up: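 HeLa cells infected with coxsackievirus A21 (~100 CCID50) and treated with a compound dilution series, as in the EV71 set-up. Incubation was 3 days at 37 °C, 5% CO2, with residual viability quantified by MTS. EC50 is the concentration giving 50% antiviral effect. Values are means of ≥2 independent experiments.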
Consider `Cc1cccc(CNc2ncnc3c2ncn3[C@@H]2O[C@H](CO)[C@@H](O)[C@H]2O)c1`, for which the EC50 amounted to 36.4 µM.

As for `OC[C@H]1O[C@@H](n2ccc3c(NCc4cccc(C(F)(F)F)c4)ncnc32)[C@H](O)[C@@H]1O`, the EC50 is 19.9 µM.

As for `OC[C@H]1O[C@@H](n2cnc3c(NCc4cccc(S(F)(F)(F)(F)F)c4)ncnc32)[C@H](O)[C@@H]1O`, the EC50 stood at 31.7 µM.

A further series deals with Zika virus. Description: Antiviral activity against ZIKV MR766 infected in african green monkey Vero E6 cells assessed as decline in virus induced cytopathogenicity measured after 5 days by MTS based microscopic analysis. Format: functional, organism-based. The following applies: MR766, Vero C1008, 120 h. Put shortly: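 Vero E6 cells (10^4/well) are seeded in MEM with 2% FCS and left to adhere overnight. Cells are then infected with ZIKV MR766 (passaged in C6/36 cells) and given 2-fold serial compound dilutions. After 5 days, CPE is scored by MTS and by microscopy of fixed, stained cells. EC50 is the 50% antiviral effect.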
With `Cc1cccc(CNc2ncnc3c2ncn3[C@@H]2O[C@H](CO)[C@@H](O)[C@H]2O)c1`, the EC50 was > 100 µM.

Consider `OC[C@H]1O[C@@H](n2ccc3c(NCc4cccc(C(F)(F)F)c4)ncnc32)[C@H](O)[C@@H]1O`, for which the EC50 is > 100 µM.

Take `OC[C@H]1O[C@@H](n2cnc3c(NCc4cccc(S(F)(F)(F)(F)F)c4)ncnc32)[C@H](O)[C@@H]1O`: the EC50 is > 100 µM.

`OC[C@H]1O[C@@H](n2cnc3c(NCc4cccc(C(F)(F)F)c4)ncnc32)[C@H](O)[C@@H]1O`: the EC50 was > 100 µM.

The test system of a further series is Coxsackievirus B3. Briefly: Antiviral activity against Coxsackievirus B3 infected in african green monkey Vero cells assessed as reduction of virus induced cytopathic effect incubated for 3 days by MTS assay. Format: functional, organism-based. The following applies: Enterovirus B, 72 h. Summed up:
as §2
Consider `Cc1cccc(CNc2ncnc3c2ncn3[C@@H]2O[C@H](CO)[C@@H](O)[C@H]2O)c1`, for which the EC50 was > 100 µM.

Take `OC[C@H]1O[C@@H](n2ccc3c(NCc4cccc(C(F)(F)F)c4)ncnc32)[C@H](O)[C@@H]1O`: the EC50 was > 100 µM.

In the case of `OC[C@H]1O[C@@H](n2cnc3c(NCc4cccc(S(F)(F)(F)(F)F)c4)ncnc32)[C@H](O)[C@@H]1O`, the EC50 was > 100 µM.

The test system of a further series is enterovirus D68. Description: Antiviral activity against Human enterovirus 68 infected in human HeLa cells assessed as reduction of virus induced cytopathic effect incubated for 3 days by MTS assay. Format: functional, organism-based. The conditions noted are these: Enterovirus D, 72 h. Summed up:
as §2
Turning to `Cc1cccc(CNc2ncnc3c2ncn3[C@@H]2O[C@H](CO)[C@@H](O)[C@H]2O)c1`, the EC50 came out at 8.9 µM.

As for `OC[C@H]1O[C@@H](n2ccc3c(NCc4cccc(C(F)(F)F)c4)ncnc32)[C@H](O)[C@@H]1O`, the EC50 was found to be 91.2 µM.

`OC[C@H]1O[C@@H](n2cnc3c(NCc4cccc(S(F)(F)(F)(F)F)c4)ncnc32)[C@H](O)[C@@H]1O`: the EC50 is > 100 µM.

System in another series: not listed separately
Briefly: Cytotoxicity against human HeLa cells by MTS assay. Format: toxicity, cell-based.
Conditions: not given
Summed up: as §1
On the technique in general: Formazan colour is commonly taken as a measure of viable cells.
In the case of `Cc1cccc(CNc2ncnc3c2ncn3[C@@H]2O[C@H](CO)[C@@H](O)[C@H]2O)c1`, the CC50 is > 100 µM.

With `OC[C@H]1O[C@@H](n2ccc3c(NCc4cccc(C(F)(F)F)c4)ncnc32)[C@H](O)[C@@H]1O`, the CC50 was > 100 µM.

The compound `OC[C@H]1O[C@@H](n2cnc3c(NCc4cccc(S(F)(F)(F)(F)F)c4)ncnc32)[C@H](O)[C@@H]1O` showed a CC50 of 88.7 µM.

The subject of another series is Enterovirus A71. Briefly: Antiviral activity against human Enterovirus 71 BrCr infected in human RD cells assessed as reduction of virus induced cytopathic effect incubated for 3 days by MTS assay. Format: functional, organism-based. The conditions noted are these: Enterovirus A, 72 h. Put shortly:
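Confluent RD cells (EMEM, 10% heat-inactivated FBS) are infected with ~100 CCID50 of EV71 BrCr and treated with a compound dilution series. After 3 days at 37 °C, 5% CO2, residual viability is measured by MTS. EC50 is the concentration giving 50% antiviral effect, from at least 2–3 independent experiments.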
In the case of `Cc1cccc(CNc2ncnc3c2ncn3[C@@H]2O[C@H](CO)[C@@H](O)[C@H]2O)c1`, the EC50 came out at 0.094 µM.

`OC[C@H]1O[C@@H](n2ccc3c(NCc4cccc(C(F)(F)F)c4)ncnc32)[C@H](O)[C@@H]1O`: the concentration for a half-maximal effect (EC50) was found to be 0.101 µM.

On to `OC[C@H]1O[C@@H](n2cnc3c(NCc4cccc(S(F)(F)(F)(F)F)c4)ncnc32)[C@H](O)[C@@H]1O`, for which the EC50 was found to be 0.102 µM.

For the compound `OC[C@H]1O[C@@H](n2cnc3c(NCc4cccc(C(F)(F)F)c4)ncnc32)[C@H](O)[C@@H]1O`, the EC50 stood at 0.036 µM.

In another series the test system is Enterovirus A71. Description: Antiviral activity against human enterovirus 71 BrCr infected in human RD cells measured by colorometric based MTS/PMS method. Format: functional, organism-based. The following applies: Enterovirus A. Summed up: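 EV71 BrCr in confluent RD cells (MEM, 10% heat-inactivated FBS) infected with ~100 CCID50 and given a compound dilution series. Incubation was 3 days at 37 °C, 5% CO2, with residual viability read by MTS. EC50 is the concentration giving 50% antiviral effect. Toxicity was run in parallel on treated uninfected cells. Values are means of ≥2 independent experiments.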
Compound `OC[C@H]1O[C@@H](n2cnc3c(NCc4cccc(C(F)(F)F)c4)ncnc32)[C@H](O)[C@@H]1O` showed an EC50 of 0.068 µM.

The test system of a further series is rhinovirus B14. Briefly: Antiviral activity against Human rhinovirus 14 infected in human HeLa cells assessed as reduction of virus induced cytopathic effect incubated for 3 days by MTS assay. The conditions noted are these: Rhinovirus B, 72 h. Format: functional, organism-based. Summed up: as §2
Take `Cc1cccc(CNc2ncnc3c2ncn3[C@@H]2O[C@H](CO)[C@@H](O)[C@H]2O)c1`: the EC50 was > 100 µM.

For `OC[C@H]1O[C@@H](n2ccc3c(NCc4cccc(C(F)(F)F)c4)ncnc32)[C@H](O)[C@@H]1O`, the EC50 was > 100 µM.

Turning to `OC[C@H]1O[C@@H](n2cnc3c(NCc4cccc(S(F)(F)(F)(F)F)c4)ncnc32)[C@H](O)[C@@H]1O`, the EC50 is > 100 µM.
